Laboratory results as given in ChEMBL document CHEMBL2396539, “Asymmetric synthesis of the four diastereoisomers of a novel non-steroidal farnesoid X receptor (FXR) agonist: role of the chirality on the biological activity” (Bioorg Med Chem, 2013).

Tests used:
Bile acid receptor = target: T1, Bile acid receptor (Homo sapiens, UniProt Q96RI1); test: Agonist activity at GST-tagged human FXR LBD assessed as recruitment of biotinylated SRC-1 peptide after 30 mins by AlphaScreen assay
T1 sequence (Q96RI1 whole entry): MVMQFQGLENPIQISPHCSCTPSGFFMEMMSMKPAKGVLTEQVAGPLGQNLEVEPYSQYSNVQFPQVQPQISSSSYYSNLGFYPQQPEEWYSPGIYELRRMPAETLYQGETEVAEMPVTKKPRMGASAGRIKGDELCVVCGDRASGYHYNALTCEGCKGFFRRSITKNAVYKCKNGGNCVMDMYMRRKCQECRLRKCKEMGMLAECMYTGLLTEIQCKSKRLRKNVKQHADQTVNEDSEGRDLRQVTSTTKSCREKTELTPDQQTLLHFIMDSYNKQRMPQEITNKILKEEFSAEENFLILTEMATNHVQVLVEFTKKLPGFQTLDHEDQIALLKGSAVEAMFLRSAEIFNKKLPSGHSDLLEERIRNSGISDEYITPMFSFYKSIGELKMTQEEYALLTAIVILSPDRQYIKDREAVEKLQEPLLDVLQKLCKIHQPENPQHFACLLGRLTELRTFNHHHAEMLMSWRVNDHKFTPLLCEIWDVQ
How it was run: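 Human FXR ligand-binding domain fused to GST was incubated with the ligand at increasing concentrations together with biotinylated SRC-1 peptide. Ligand-dependent recruitment of the coactivator peptide was read out by AlphaScreen. Where tested, compounds were single diastereoisomers or a mixture of syn- and anti-couples.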

[1] = target: T2, Bile acid receptor (Homo sapiens) (UniProt Q96RI1); test: Agonist activity at GST-tagged human FXR LBD assessed as recruitment of biotinylated SRC-1 peptide after 30 mins by AlphaScreen assay relative to CDCA
T2 sequence (whole entry): T1 sequence (Q96RI1 whole entry)

Row | Structure (SMILES) | EC50 (Bile acid receptor) [µM] | Efficacy [1] [%]
1 | Cc1ccccc1-n1nc(C)c2c1NC(=O)[C@H](C)S[C@@H]2c1ccc(Oc2ccccc2)cc1 [listing 1 of 2 here] | 1.4 | 
2 | Cc1ccccc1-n1nc(C)c2c1NC(=O)[C@@H](C)S[C@@H]2c1ccc(Oc2ccccc2)cc1 | > 150 | 
3 | Cc1ccccc1-n1nc(C)c2c1NC(=O)[C@@H](C)S[C@H]2c1ccc(Oc2ccccc2)cc1 | > 150 | 
4 | Cc1ccccc1-n1nc(C)c2c1NC(=O)[C@H](C)S[C@H]2c1ccc(Oc2ccccc2)cc1 | > 150 | 
5 | Cc1ccccc1-n1nc(C)c2c1NC(=O)[C@H](C)S[C@@H]2c1ccc(Oc2ccccc2)cc1 [listing 2 of 2 here] |  | 130
6 | CCC1SC(c2ccc(Oc3ccccc3)cc2)c2c(C)nn(-c3ccccc3C)c2NC1=O (mixture of isomers) | 3 | 35
7 | Cc1ccccc1-n1nc(C)c2c1NC(=O)[C@H](C)S[C@@H]2c1ccc(Oc2ccccc2)cc1 (racemic) [listing 1 of 2 here] | 3 | 
8 | Cc1ccccc1-n1ncc2c1NC(=O)[C@H](C)S[C@@H]2c1ccc(Oc2ccccc2)cc1 (racemic) | > 150 | 
9 | CCc1nn(-c2ccccc2C)c2c1[C@@H](c1ccc(Oc3ccccc3)cc1)S[C@@H](C)C(=O)N2 (racemic) | 2 | 140
10 | Cc1ccccc1-n1nc(C)c2c1NC(=O)CS[C@H]2c1ccc(Oc2ccccc2)cc1 (racemic) | 14 | 8
11 | CCC[C@@H]1S[C@H](c2ccc(Oc3ccccc3)cc2)c2c(C)nn(-c3ccccc3C)c2NC1=O (racemic) | > 150 | 
12 | Cc1ccccc1-n1nc(C)c2c1NC(=O)[C@H](C)S[C@@H]2c1ccc(Oc2ccccc2)cc1 (racemic) [listing 2 of 2 here] |  | 150
